Test results from paper PMC5731459 (Science translational medicine, 2017).
≈ marks a conversion by molar mass, not a printed value. Where “and” joins values, the source holds several entries; their conditions need not be identical. Equal entries are not always repeated. Where two headings read alike, the source gives them in different places.

Key:
[1] = system: P. falciparum (NF54 drug-sensitive strain); experiment: [3H]-hypoxanthine incorporation assay, asexual blood-stage parasites; format: cell-based; conditions: Plasmodium falciparum, NF54, 72 h
[2] = system: P. falciparum 3D7 strain; experiment: In vitro parasite reduction ratio; format: cell-based, Plasmodium falciparum; conditions: 10× IC50
[3] = system: P. falciparum NF54 strain; experiment: Erythrocytic IC50 speed and stage specificity assays; format: cell-based, Plasmodium falciparum
[4] = system: P. berghei; experiment: P. berghei mouse efficacy model; format: in vivo, Plasmodium berghei
[5] = system: drug-sensitive 3D7 P. falciparum strain; experiment: P. falciparum humanized SCID mouse efficacy model; format: in vivo, Plasmodium falciparum; conditions: once daily oral for four consecutive days
Summary of the method: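 Humanized SCID mice were infected with P. falciparum 3D7. From day 3 after infection, test compound was given orally once daily for 4 days, one mouse per dose level. Blood parasitemia was measured by flow cytometry and ED90 was read at day 7. Whole-blood drug levels were sampled 0–23 h after the first dose (LLOQ 1 ng/mL).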

[6] = system: P. falciparum; experiment: PKPD; format: in vivo, Plasmodium falciparum
Summary of the method: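 A direct-effect composite Emax PKPD model was fitted to humanized SCID mouse P. falciparum efficacy data, allowing for change in kill rate at higher doses. Inputs were modeled blood concentrations from individual-mouse whole-blood PK after once-daily oral dosing for 4 days. The model gave MIC, EC50/EC90 for kill rate and predicted parasitemia after 4 days.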

[7] = system: P. falciparum late-stage gametocytes (stages IV and V); experiment: Gametocyte viability assay; format: cell-based; conditions: Plasmodium falciparum, read-out: IC50, gametocyte viability (pLDH)
[8] = system: P. falciparum early-stage (stages I to III) gametocytes expressing luciferase; experiment: Gametocyte viability assay; format: cell-based, Plasmodium falciparum
[9] = system: P. falciparum late-stage (stages IV and V) gametocytes expressing luciferase; experiment: Gametocyte viability assay; format: cell-based, Plasmodium falciparum
[10] = system: P. falciparum stage V gametocytes; experiment: Male gamete formation; format: cell-based; conditions: Plasmodium falciparum, 24 h, read-out: potency, inhibition of exflagellation
[11] = system: P. falciparum stage V gametocytes (oocysts in mosquito midgut); experiment: Indirect standard membrane-feeding assay; format: cell-based; conditions: Plasmodium falciparum, 24 h, read-out: inhibition of oocyst formation (potency)
[12] = system: P. falciparum stage V gametocytes (oocysts in mosquito midgut); experiment: Direct standard membrane-feeding assay; format: cell-based; conditions: Plasmodium falciparum, read-out: inhibition of the formation of oocysts
[13] = system: P. berghei; experiment: Mouse-to-mouse transmission model; format: in vivo, Plasmodium berghei; conditions: 2 mg/kg oral; compared to 6.1 days in control mice
Summary of the method: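 Female TO mice (6–8 weeks) were infected i.p. with P. berghei clone 507cl1. On day 9, after exflagellation was confirmed, each received one 2 mg/kg oral gavage dose; controls were atovaquone 0.3 mg/kg and sulfadiazine 8.4 mg/kg i.p. Mosquitoes fed, then at day 21 bit naive mice for 20 min. Smears on days 4–10 set patency. Duplicates were combined by generalized linear mixed model against no-drug control.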

[14] = system: P. cynomolgi liver-stage parasites; experiment: P. cynomolgi liver-stage assay, IC99; format: cell-based, Plasmodium cynomolgi
[15] = Plasma concentrations in the prophylactic monkey study; format: in vivo, Macaca mulatta; conditions: po, 20 mg/kg
[16] = Plasma concentrations in the radical cure monkey study; format: in vivo, Macaca mulatta
[17] = Protein binding and blood-to-plasma partitioning; format: in vitro ADME
[18] = system: P. berghei-infected HepG2 liver cells; experiment: P. berghei liver-stage phenotyping in HepG2 cells; format: cell-based, Plasmodium berghei; conditions: 460 nM, 2 to 8 hours after infection
Summary of the method: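 Extracellular sporozoites were washed off at 2 h, then cells were exposed to 460 nM test compound or DMSO vehicle. Cells were fixed 8 h after invasion, immunolabeled and imaged by confocal microscopy.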

[19] = system: P. falciparum Dd2 parasites; experiment: microbe, parasite or virus in culture; format: cell-based; conditions: Plasmodium falciparum
[20] = system: Dd2 multidrug-resistant parental line; experiment: Cross-resistance test, parental line; format: cell-based; conditions: Plasmodium falciparum
[21] = system: parasites bearing PfPI4K mutation H1484Y; experiment: Cross-resistance test, transgenic PI4K-H1484Y line; format: cell-based; conditions: Plasmodium falciparum
[22] = system: parasites bearing PfPI4K mutation S1320L; experiment: Cross-resistance test, transgenic PI4K-S1320L line; format: cell-based; conditions: Plasmodium falciparum
[23] = target: T1, PfPI4K (Plasmodium falciparum, UniProt Q8I406); experiment: Chemoproteomic competition binding, immobilized MMV666845 beads
[24] = target: T1, PfPI4K; experiment: Chemoproteomic competition binding, Kinobeads
[25] = target: PI4KB (Q9UBF8) (Homo sapiens, UniProt Q9UBF8); experiment: Chemoproteomic pull-down in K562 cell extract; format: binding
Summary of the method: (§1)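 They were incubated 1 h at 4°C with K562 extract (5 mg) preincubated with test compound or buffer. Eluates were alkylated, separated by SDS gel and quantified by isobaric mass tagging LC-MS/MS.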

[26] = target: PI4KA (P42356) (Homo sapiens, UniProt P42356); experiment: Chemoproteomic pull-down in K562 cell extract; format: binding
Summary of the method: as §1

[27] = target: ATM (Q13315) (Homo sapiens, UniProt Q13315); experiment: Chemoproteomic pull-down in K562 cell extract; format: binding
Summary of the method: as §1

[28] = target: TNIK (Q9UKE5) (Homo sapiens, UniProt Q9UKE5); experiment: Chemoproteomic pull-down in K562 cell extract; format: binding
Summary of the method: as §1

[29] = Allometric scaling to human pharmacokinetics and dose
[30] = rats; cited from earlier work
[31] = pH 6.5; cited from earlier work
[32] = in vivo; conditions: male (mice, rats), female (monkeys, dogs), Swiss outbred (mice), Sprague Dawley (rats), beagle (dogs), mouse, rat, dog, cynomolgus monkey, iv
[33] = system: P. cynomolgi; experiment: Radical cure study in P. cynomolgi-infected rhesus macaques; conditions: 20 mg/kg oral daily for 5 days, Cmax 5697 ng/ml
[34] = Plasmodium falciparum, read-out: IC50, gametocyte viability (luciferase)

ATM (Q13315), sequence (Q13315 whole entry): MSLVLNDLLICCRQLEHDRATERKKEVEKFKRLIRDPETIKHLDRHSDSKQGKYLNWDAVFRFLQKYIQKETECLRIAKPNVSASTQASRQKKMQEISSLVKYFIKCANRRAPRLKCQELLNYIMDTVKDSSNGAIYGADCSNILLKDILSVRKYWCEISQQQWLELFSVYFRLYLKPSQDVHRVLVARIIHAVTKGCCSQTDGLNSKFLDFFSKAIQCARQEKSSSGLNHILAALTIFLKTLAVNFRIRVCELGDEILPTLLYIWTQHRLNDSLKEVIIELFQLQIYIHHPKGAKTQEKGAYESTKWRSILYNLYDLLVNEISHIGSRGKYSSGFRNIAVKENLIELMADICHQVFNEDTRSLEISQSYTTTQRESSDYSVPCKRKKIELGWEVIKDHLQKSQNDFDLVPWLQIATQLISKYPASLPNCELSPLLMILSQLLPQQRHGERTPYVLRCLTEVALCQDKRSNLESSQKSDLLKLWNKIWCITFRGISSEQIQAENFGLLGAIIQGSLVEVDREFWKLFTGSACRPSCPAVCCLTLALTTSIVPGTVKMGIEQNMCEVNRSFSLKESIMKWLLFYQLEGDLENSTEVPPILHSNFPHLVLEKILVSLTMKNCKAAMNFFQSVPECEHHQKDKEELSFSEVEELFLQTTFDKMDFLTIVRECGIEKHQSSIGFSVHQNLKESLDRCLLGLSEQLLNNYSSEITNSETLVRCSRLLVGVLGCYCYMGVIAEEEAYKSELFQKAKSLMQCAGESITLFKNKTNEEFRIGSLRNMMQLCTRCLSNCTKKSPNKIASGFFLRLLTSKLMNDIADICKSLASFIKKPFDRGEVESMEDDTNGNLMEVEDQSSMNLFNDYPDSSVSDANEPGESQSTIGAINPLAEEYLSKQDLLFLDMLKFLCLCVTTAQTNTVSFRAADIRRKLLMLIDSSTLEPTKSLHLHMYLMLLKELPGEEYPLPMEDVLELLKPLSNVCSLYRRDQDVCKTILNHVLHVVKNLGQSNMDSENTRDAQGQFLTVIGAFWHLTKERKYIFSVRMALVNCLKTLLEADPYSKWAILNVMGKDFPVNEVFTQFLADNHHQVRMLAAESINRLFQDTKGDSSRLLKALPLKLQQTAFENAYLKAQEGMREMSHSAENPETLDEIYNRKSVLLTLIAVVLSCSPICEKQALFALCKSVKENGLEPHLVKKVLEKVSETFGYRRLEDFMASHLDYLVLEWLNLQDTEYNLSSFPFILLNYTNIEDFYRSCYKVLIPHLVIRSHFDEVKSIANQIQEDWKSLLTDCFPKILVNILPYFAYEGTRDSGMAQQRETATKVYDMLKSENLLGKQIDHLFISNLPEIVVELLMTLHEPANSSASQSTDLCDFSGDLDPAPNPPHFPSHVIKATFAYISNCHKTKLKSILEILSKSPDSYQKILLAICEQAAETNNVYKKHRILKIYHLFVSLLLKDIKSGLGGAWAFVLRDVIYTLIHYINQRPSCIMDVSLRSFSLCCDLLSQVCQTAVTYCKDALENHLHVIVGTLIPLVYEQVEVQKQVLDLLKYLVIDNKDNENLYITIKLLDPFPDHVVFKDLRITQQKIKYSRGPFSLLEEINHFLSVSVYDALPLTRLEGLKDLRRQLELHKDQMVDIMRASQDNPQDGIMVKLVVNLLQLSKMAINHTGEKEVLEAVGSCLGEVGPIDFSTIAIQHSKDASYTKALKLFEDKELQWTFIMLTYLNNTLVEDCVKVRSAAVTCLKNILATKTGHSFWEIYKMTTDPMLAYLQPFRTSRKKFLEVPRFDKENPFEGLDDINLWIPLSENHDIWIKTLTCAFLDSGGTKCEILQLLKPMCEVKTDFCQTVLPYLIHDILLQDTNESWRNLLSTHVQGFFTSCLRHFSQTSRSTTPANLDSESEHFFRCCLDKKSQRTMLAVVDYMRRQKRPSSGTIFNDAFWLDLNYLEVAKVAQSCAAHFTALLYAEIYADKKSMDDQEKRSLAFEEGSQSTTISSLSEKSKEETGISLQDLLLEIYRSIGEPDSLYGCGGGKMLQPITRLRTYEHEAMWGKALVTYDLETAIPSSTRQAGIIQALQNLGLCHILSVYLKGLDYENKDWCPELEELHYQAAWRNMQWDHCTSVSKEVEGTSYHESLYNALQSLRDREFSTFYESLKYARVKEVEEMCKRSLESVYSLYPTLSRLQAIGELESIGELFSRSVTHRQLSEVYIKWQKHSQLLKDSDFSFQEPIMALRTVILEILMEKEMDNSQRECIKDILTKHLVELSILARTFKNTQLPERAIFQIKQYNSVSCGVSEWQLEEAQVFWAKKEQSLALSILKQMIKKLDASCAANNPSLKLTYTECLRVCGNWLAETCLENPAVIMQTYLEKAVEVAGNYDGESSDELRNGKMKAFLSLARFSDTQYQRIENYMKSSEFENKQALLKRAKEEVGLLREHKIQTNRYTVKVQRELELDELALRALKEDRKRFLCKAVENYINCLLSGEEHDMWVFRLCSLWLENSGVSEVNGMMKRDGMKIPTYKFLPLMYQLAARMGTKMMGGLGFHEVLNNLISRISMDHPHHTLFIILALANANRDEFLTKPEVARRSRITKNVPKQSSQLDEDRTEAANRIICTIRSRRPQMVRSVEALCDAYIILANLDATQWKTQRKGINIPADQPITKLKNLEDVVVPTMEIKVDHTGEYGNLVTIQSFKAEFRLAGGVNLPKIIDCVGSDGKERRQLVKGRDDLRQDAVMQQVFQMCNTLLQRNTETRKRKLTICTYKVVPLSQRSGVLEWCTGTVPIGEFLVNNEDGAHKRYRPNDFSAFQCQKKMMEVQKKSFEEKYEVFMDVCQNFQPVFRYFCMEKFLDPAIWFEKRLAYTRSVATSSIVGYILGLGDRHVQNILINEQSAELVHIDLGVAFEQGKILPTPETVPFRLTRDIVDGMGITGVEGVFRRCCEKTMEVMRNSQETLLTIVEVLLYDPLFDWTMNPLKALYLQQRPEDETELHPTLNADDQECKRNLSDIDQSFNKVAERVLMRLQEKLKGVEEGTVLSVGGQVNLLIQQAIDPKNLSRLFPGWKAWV
PI4KA (P42356), sequence (P42356 whole entry): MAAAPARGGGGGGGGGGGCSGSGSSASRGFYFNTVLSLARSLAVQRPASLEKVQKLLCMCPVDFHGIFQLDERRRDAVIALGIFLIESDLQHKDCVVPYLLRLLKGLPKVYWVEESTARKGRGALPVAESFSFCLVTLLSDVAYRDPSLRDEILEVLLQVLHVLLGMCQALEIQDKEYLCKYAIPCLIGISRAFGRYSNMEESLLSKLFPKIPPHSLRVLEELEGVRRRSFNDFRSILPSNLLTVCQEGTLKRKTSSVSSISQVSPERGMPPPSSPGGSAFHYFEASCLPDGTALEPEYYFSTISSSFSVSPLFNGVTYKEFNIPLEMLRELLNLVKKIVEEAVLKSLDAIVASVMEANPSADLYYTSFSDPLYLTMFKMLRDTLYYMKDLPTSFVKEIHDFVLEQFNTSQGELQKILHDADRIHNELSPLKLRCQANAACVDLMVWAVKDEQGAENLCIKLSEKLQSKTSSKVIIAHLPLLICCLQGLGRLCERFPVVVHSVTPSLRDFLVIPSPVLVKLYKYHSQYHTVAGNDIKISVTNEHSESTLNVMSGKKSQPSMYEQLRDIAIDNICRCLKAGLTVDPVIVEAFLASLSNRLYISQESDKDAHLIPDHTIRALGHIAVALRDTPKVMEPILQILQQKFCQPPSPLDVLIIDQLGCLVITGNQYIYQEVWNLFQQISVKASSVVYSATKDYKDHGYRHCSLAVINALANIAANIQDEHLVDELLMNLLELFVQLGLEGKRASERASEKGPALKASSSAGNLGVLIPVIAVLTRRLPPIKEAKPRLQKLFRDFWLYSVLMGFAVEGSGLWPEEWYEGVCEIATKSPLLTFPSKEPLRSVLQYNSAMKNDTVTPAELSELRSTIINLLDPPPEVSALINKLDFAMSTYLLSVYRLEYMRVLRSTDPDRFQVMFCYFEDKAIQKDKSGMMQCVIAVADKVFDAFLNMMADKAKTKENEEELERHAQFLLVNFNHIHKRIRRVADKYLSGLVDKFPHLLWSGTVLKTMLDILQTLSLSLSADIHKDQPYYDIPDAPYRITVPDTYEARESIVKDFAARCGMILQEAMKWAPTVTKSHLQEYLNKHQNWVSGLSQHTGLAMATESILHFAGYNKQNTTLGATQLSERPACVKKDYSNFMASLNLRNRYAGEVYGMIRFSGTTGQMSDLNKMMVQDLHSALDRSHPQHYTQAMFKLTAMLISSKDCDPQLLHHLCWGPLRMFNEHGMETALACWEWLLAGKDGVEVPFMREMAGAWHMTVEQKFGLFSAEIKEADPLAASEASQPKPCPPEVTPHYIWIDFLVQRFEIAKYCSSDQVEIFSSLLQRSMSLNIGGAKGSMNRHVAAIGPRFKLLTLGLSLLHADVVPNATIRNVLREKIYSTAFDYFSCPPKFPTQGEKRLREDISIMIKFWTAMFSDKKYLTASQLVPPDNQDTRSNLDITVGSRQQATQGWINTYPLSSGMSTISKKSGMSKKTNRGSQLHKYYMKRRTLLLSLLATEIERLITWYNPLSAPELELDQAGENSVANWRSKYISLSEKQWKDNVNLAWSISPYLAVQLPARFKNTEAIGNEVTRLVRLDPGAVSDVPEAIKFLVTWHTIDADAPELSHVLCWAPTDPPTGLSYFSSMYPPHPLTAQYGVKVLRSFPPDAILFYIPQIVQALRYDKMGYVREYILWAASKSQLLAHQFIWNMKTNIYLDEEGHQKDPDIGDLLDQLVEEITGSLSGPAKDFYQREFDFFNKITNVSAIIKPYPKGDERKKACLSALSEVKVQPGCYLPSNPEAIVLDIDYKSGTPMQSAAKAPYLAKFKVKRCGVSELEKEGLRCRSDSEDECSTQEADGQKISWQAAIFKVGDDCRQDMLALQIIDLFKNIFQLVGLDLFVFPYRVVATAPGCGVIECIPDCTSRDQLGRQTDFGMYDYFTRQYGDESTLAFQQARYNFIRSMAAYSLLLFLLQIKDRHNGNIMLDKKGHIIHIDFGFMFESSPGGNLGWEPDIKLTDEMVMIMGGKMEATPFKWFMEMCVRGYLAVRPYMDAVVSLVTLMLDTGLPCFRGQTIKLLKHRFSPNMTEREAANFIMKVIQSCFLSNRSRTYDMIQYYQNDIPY

In the case of `CS(=O)(=O)c1ccc(-c2cnc(N)c(-c3ccc(C(F)(F)F)nc3)c2)cc1` [MMV390048], the IC90 [1] is reported as 40 nM, the lag phase [2] is reported as 24 h and the blood-stage specificity profile [3] is reported as “highest activity against the young schizont stage”. For the same molecule, the ED50 ([4]; Plasmodium berghei, in Mus musculus, po, 72 h) was 0.57 mg/kg, the ED90 ([4]; four oral administrations (4, 24, 48, 72 hours after infection), measured at 96 hours) was 1.1 mg/kg and the “in vivo parasite clearance rate” value ([4]; single oral dose 100 mg/kg) was “intermediate”. The “ED90 at day 7” value [5] was 0.57 mg/kg, the “parasitemia at the end of 4 days” value ([6]; dose of 1 mg/kg (highest predicted kill rate)) was < 0.01% and the “MIC to inhibit growth” value ([6]; modeled blood concentration) was 0.071 µg/mL (≈ 0.18 µM). The IC50 [7] was 285 nM, the IC50 [8, 34] was 214 nM and the “clearance rate (slope)” value ([8]; stage I to III, at IC50 concentration over 3 days) was −6.09. The “late-stage gametocytes killed faster than early-stage” value [9] was 2.5 times, the IC50 [9, 34] was 140 nM and the “rate of onset of action” value ([9]; luciferase-expressing gametocytes) was 24 h. The “clearance rate (slope)” value ([9]; stage IV and V, at IC50 concentration over 3 days) was −15.49, the IC50 [10] was 90 nM and the IC50 [11] was 111 nM. The inhibition at 1000 µM [12] was < 25%, the “Prepatency (±SEM)” value [13] was 6.8 days (±0.28) and the “liver-stage IC99 (in vitro)” value [14] was 90 nM. For the same molecule, the “in vivo IC99 (estimated)” value ([14]; in vitro IC99 corrected for AlbuMAX binding and plasma protein binding) was 353 ± 32 nM and 138 ± 13 ng/ml, the Cmax [15] was 1980 ng/mL and the half-life [15] was ~30 h. The “time plasma concentration above liver-stage IC99” value ([16]; 20 mg/kg oral daily for 5 days) was 15.8 days, the Cmax ([16]; monkey, plasma, po, 20 mg/kg) was 5700 ng/mL and the “time plasma concentration above blood-stage MIC” value ([16]; rhesus macaque (Macaca mulatta), in vivo) was 20 days. For the same molecule, the “serum albumin (AlbuMAX) binding” value [17] was 54%, the fraction unbound ([17]; plasma, protein binding, used for MIC correction) was 0.139 and the “localization of parasitophorous vacuole membrane protein UIS4” value [18] was “mislocalization”. The IC50 ([19]; DD2) was 16 nM, the IC50 ([19]; DD2, read-out: IC50 of resistant clones) was 70 to 90 nM and the IC50 [20] was 22.7 nM. It also gave an IC50 [21] of 62.8 nM, an IC50 [22] of 57.7 nM and a Kd [23] of 300 nM. The “effect of excess free compound on capture of P. falciparum PI4K by the beads” value ([23]; excess compound (10 µM for MMV390048)) was “competitively inhibited”, the Kd [24] was 100 nM and the binding [25] was “did not observe any binding”. For the same molecule, the binding [26] was “did not observe any binding”, the binding affinity [27] was “low binding affinity” and the binding affinity [28] was “low binding affinity”. For the same molecule, the “predicted elimination half-life in humans” value [29] was “about 90 hours”, the “predicted plasma clearance in humans” value [29] was 0.02 liter/hour per kg and the “predicted volume of distribution in humans” value [29] was 2.8 L/kg. For the same molecule, the absorption [30] was “well absorbed”, the kinetic solubility [31] was “not optimal” and the Vd [32] was 1.3 to 3 L/kg. For the same molecule, the clearance [32] was 0.6 to 6.5 mL/min/kg and the observed toxicity [33] was “without any observed toxicity”.
With `C[C@H]1[C@@H](O)O[C@@H]2O[C@@]3(C)CC[C@H]4[C@H](C)CC[C@@H]1[C@@]24OO3` [dihydroartemisinin, reference compound] the IC50 [7] was 12 nM.
In the case of `CCc1nc(N)nc(N)c1-c1ccc(Cl)cc1` [pyrimethamine, reference compound], the “IC50 fold higher at 24-hour compared to 72-hour time point” value ([3]; unsynchronized culture) is reported as 7.8 fold.
